Source: ChEMBL document CHEMBL1135612, “Identification of potent and selective small-molecule inhibitors of caspase-3 through the use of extended tethering and structure-based drug design” (J Med Chem, 2002)

How the values were obtained:
[1] = molecular target: T1, Caspase-4 (Homo sapiens, UniProt P49662); experiment: Inhibitory activity against Caspase-4
T1 sequence (P49662 whole entry): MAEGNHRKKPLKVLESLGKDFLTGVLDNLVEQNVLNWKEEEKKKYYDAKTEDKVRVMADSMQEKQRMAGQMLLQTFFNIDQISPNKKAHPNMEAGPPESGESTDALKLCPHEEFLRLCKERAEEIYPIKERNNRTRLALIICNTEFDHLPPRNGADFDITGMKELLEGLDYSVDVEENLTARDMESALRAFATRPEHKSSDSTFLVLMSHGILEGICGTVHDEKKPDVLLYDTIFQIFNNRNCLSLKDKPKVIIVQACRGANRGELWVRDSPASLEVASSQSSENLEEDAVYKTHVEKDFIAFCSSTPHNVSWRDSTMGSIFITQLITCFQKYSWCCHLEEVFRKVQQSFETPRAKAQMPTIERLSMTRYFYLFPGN
In short: (§1)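 Human recombinant caspase-1 (3 nM; 4 µM Ac-WEHD-AFC), -2 (17 nM; 40 µM Ac-VDVAD-AFC), -4 (60 nM; 30 µM Ac-WEHD-AFC) or -6 (2 nM; 7 µM Ac-VEID-AFC), final concentrations. Buffer: 25 mM HEPES pH 7.4, 0.1% CHAPS, 50 mM KCl, 5 mM β-ME. Enzyme preincubated 30 min RT with compound titrated in DMSO. Substrate starts reaction. AFC kinetics (ex 365/em 495 nm) read 15 min RT. IC50 from four-parameter fit.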

[2] = molecular target: T2, Caspase-5 (Homo sapiens, UniProt P51878); experiment: Inhibitory activity against Caspase-5
T2 sequence (P51878 whole entry): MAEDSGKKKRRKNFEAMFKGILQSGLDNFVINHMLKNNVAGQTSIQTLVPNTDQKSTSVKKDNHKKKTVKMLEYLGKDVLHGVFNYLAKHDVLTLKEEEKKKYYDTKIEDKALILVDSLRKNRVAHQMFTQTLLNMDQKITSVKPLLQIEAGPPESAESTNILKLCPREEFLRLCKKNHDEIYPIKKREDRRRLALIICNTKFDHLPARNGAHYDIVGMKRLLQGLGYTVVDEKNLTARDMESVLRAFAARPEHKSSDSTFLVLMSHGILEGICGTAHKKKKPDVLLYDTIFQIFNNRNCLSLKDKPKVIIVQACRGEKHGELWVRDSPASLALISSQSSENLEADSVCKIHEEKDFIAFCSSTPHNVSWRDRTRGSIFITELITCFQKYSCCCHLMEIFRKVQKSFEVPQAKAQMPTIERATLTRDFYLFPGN
In short: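 Recombinant human caspase-5 at 83 nM, final, with 30 µM Ac-WEHD-AFC in 100 mM HEPES pH 7.4, 10% sucrose, 0.1% CHAPS, 200 mM NaCl, 10 mM DTT. Enzyme and DMSO-titrated compound stood together 30 min at RT before substrate addition. Fluorescence (ex 365/em 495 nm) followed kinetically 15 min at RT. IC50 came from a four-parameter curve fit.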

[3] = molecular target: Caspase-8 (Homo sapiens, UniProt Q14790); experiment: Inhibitory activity against Caspase-8
In short: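 In-house expressed, purified human caspase-8 at 10 nM, final, with 3 µM Ac-IETD-AFC in 100 mM HEPES pH 7.4, 10% sucrose, 0.1% CHAPS, 10 mM DTT. Enzyme was preincubated 30 min at RT with DMSO-titrated compound, and substrate started the reaction. Fluorescence (ex 365/em 495 nm) was read kinetically for 15 min at RT. IC50 came from a four-parameter fit.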

[4] = molecular target: T3, Caspase-6 (Homo sapiens, UniProt P55212); experiment: Inhibitory activity against Caspase-6; in short: as §1
T3 sequence (P55212 whole entry): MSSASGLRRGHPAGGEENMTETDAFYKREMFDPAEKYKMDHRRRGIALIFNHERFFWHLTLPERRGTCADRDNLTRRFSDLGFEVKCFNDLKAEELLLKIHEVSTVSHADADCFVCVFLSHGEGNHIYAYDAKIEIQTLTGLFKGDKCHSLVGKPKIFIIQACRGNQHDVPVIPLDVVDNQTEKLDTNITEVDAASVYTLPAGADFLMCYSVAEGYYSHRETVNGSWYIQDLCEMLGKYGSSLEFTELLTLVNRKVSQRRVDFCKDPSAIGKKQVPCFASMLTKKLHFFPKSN

[5] = molecular target: T4, Caspase-7 (Homo sapiens, UniProt P55210); experiment: Inhibitory activity against Caspase-7
T4 sequence (P55210 whole entry): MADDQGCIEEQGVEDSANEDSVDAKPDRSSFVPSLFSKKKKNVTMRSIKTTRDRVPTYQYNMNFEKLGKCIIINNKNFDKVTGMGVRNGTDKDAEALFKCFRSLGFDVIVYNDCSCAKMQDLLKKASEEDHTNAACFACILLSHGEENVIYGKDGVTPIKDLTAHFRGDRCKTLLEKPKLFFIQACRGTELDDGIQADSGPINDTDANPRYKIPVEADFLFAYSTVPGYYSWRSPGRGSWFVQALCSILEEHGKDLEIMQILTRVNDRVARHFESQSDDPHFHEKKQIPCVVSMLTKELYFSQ
In short: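 Caspase-7 assay: 1 nM recombinant human enzyme and 30 µM Ac-DEVD-AFC, final, in 25 mM HEPES pH 7.4, 0.1% CHAPS, 50 mM KCl, 5 mM CaCl2, 5 mM β-ME. Enzyme preincubated 30 min RT with compound titrated in DMSO, then substrate added. Kinetic AFC fluorescence (ex 365/em 495 nm) over 15 min at RT. IC50 by four-parameter fit.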

[6] = molecular target: T5, Caspase-3 (Homo sapiens, UniProt P42574); experiment: Inhibitory activity against Caspase-3
T5 sequence (P42574 whole entry): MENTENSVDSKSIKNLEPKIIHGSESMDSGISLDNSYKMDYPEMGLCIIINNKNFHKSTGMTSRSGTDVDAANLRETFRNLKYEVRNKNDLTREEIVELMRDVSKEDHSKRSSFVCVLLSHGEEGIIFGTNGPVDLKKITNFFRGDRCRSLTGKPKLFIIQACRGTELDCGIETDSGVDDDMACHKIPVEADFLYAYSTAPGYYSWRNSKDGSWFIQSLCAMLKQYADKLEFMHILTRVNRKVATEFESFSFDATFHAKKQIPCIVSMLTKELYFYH

[7] = molecular target: T6, Caspase-1 (Homo sapiens, UniProt P29466); experiment: Inhibitory activity against of Caspase-1; in short: as §1
T6 sequence (P29466 whole entry): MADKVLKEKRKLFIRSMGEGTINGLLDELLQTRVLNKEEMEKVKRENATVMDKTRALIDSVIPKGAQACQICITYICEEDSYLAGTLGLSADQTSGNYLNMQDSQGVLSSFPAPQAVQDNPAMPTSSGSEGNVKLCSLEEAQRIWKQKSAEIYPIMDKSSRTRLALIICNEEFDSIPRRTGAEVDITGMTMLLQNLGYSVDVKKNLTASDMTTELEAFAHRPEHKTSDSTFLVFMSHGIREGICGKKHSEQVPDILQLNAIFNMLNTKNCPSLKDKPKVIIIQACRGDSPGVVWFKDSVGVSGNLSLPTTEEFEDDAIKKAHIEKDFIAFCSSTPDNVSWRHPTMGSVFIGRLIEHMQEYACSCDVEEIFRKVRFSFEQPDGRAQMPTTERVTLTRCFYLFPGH

[8] = molecular target: T7, Caspase-2 (Homo sapiens, UniProt P42575); experiment: Inhibitory activity against of Caspase-2; in short: as §1
T7 sequence (P42575 whole entry): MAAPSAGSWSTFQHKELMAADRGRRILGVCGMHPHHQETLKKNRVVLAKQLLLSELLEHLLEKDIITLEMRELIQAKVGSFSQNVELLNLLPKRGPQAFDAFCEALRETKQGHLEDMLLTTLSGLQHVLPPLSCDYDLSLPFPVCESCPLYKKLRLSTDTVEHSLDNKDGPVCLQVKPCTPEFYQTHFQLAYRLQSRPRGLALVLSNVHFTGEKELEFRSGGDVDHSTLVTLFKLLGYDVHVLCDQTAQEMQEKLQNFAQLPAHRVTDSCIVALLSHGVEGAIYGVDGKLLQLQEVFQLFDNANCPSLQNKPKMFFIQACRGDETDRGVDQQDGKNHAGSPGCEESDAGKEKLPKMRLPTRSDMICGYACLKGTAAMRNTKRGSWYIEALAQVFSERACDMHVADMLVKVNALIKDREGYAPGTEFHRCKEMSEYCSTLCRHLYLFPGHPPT

Sequence of Caspase-8 (Q14790 217-374 limits assumed): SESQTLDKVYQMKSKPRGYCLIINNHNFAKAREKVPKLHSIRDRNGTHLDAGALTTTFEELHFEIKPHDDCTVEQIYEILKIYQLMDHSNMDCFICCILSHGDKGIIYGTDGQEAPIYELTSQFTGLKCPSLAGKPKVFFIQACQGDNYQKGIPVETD
Sequence of Caspase-8 (Q14790 385-479 limits assumed): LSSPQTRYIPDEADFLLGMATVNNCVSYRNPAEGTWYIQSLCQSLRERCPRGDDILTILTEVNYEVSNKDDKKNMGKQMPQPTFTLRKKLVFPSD

Row | Ki [1] [µM] | Ki [2] [µM] | Ki [3] [µM] | Ki [4] [µM] | Ki [5] [µM] | Ki [6] [µM] | Ki [7] [µM] | Ki [8] [µM] | Structure (SMILES)
1 | > 100 | 63 | 0.33 | 9.7 | 0.13 | 0.02 | 3.2 | 64 | O=C(O)C[C@H](NC(=O)c1ccc(CNS(=O)(=O)c2ccc(O)c(C(=O)O)c2)s1)C(=O)CSCc1ccccc1Cl
2 | 38 | 24 | 0.05 | 0.54 | 0.12 | 0.12 | 1.9 | 21 | O=C[C@H](CC(=O)O)NC(=O)c1ccc(CNS(=O)(=O)c2ccc(O)c(C(=O)O)c2)s1
3 | 27 | 36 | 0.71 | 2.4 | 0.94 | 0.04 | 2.7 | 37 | Cc1cc(CNS(=O)(=O)c2ccc(O)c(C(=O)O)c2)sc1C(=O)N[C@@H](CC(=O)O)C(=O)CSCc1ccccc1Cl
4 | 22 | 32 | 28 | 0.19 | 0.09 | 0.02 | 25 | 30 | O=C(O)C[C@H](NC(=O)c1cnc(CNS(=O)(=O)c2ccc(O)c(C(=O)O)c2)nc1)C(=O)CSCc1ccccc1Cl
5 | 96 | 98 | 4 | 22 | 0.19 | 0.09 | 12 | 30 | CN(Cc1ccc(O)c(C(=O)O)c1)Cc1ccc(C(=O)N[C@@H](CC(=O)O)C(=O)CSCc2ccccc2Cl)s1
6 | 92 | 22 | 0.88 | 1.4 | 0.13 | 0.05 | – | 0.96 | O=C[C@H](CC(=O)O)NC(=O)c1ccc(CNS(=O)(=O)c2ccc(O)c(C(=O)O)c2)nc1
7 | 21 | 12 | 0.15 | 1 | 0.47 | 0.2 | 0.16 | 9 | O=C[C@H](CC(=O)O)NC(=O)c1ccc(CNS(=O)(=O)c2ccc(O)c(C(=O)O)c2)cc1
8 | 13 | 23 | 19 | 2.3 | 0.09 | 0.03 | 8.3 | 16 | O=C(O)C[C@H](NC(=O)c1cnc(CNS(=O)(=O)c2ccc(O)c(C(=O)O)c2)s1)C(=O)CSCc1ccccc1Cl
